In article PMC8052299 (Biochemical pharmacology, 2021):
Where two headings read alike, the source gives them in different places.

What was measured:
J-Lat 10.6 cells [1] = format: cell-based; settings: for GFP expression 24 hours after washing, % of vehicle-treated control cells: washed, 24 h drug-free
J-Lat 10.6 cells [2] = experiment: LRA-induced provirus expression; format: cell-based
[3] = system: Tat-dependent transactivation; experiment: Tat-transactivated mCherry expression in JurTat cells; format: cell-based; settings: for effect on ratio of mCherry:Dendra fluorescence: up to 30 μM
Procedure, shortened: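 JurTat cells (Tat-Dendra plus HIV LTR-mCherry) were induced with 500 ng/mL doxycycline and seeded at 200,000 cells/well with test compound or 0.1% DMSO. After 24 h, Tat-Dendra and mCherry were measured by flow cytometry. Values are percent positive cells and mCherry:Dendra fluorescence ratio, expressed relative to 0.1% DMSO-treated cells.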

CDK9/cyclin T1 = CDK9/cyclin T1 (Homo sapiens, UniProt P50750); experiment: CDK9 kinase activity assay; format: biochemical
J-Lat 9.2 cells = experiment: LRA-induced provirus expression; format: cell-based; settings: for stimulation of GFP expression: J-Lat 9.2, data not shown; for GFP expression induced, % of cells: LRA only
OM-10.1 cells = experiment: TNFα-induced provirus expression; format: cell-based; settings: for EC50: 24 h, read-out: TNFα EC50, inhibition of provirus expression
Procedure, shortened: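 OM-10.1 cells seeded at 200,000 cells/well and co-treated with 1 ng/mL TNFα plus test compound or 0.1% DMSO for 24 h. Cells were fixed, permeabilized, stained for intracellular p24Gag (KC57-RD1) and scored on live-gated cells by flow cytometry. EC50s were derived after normalizing to TNFα-only controls.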

[4] = Viability of uninfected PBMCs; format: cell-based, human; settings: human, CC50, uninfected PBMCs, Viacount dye
HIV-1NL4.3 = experiment: HIV replication assay in PBMCs; format: cell-based; settings: for HIV replication suppressed: day 6
class I and II HDAC = experiment: Cellular HDAC activity assay; format: cell-based; settings: for IC50: read-out: HDAC Inhibition IC50, Jurkat cells, 90 min, HDAC-Glo I/II
PBMCs = experiment: Viability of uninfected PBMCs; format: cell-based, human; settings: 6 days; for CC50: Viacount dye; for toxicity: up to 30 μM
Jurkat cells = experiment: Jurkat cell viability, 24 h; format: cell-based; settings: 30 μM
[5] = system: Tat-dependent transactivation; experiment: HIV Tat-induced GFP expression in CEM-GXR cells; format: cell-based, HIV-1
[6] = J-Lat 10.6, 24 h, read-out: HMBA EC50, inhibition of provirus expression
[7] = J-Lat 10.6, 24 h, read-out: JQ1 EC50, inhibition of provirus expression
[8] = J-Lat 10.6, 24 h, read-out: TNFα EC50, inhibition of provirus expression
[9] = 15 μM, JurTat + 500 ng/mL Dox, 24 h
[10] = J-Lat 9.2, 24 h, read-out: Panobinostat EC50, inhibition of provirus expression
[11] = J-Lat 9.2, 24 h, read-out: Prostratin EC50, inhibition of provirus expression
[12] = J-Lat 9.2, 24 h, read-out: TNFα EC50, inhibition of provirus expression

CDK9/cyclin T1, sequence (P50750 whole entry): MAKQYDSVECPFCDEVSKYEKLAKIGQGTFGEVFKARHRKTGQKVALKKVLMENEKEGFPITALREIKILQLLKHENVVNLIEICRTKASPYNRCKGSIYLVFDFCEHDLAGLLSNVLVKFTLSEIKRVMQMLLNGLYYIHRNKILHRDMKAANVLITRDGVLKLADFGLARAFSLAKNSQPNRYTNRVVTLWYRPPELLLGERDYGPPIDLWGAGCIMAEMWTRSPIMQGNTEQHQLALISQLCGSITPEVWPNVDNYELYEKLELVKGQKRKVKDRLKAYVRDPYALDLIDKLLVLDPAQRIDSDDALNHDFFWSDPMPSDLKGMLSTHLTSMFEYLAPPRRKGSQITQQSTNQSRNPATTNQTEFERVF
CDK9/cyclin T1, sequence (O60563 whole entry partner): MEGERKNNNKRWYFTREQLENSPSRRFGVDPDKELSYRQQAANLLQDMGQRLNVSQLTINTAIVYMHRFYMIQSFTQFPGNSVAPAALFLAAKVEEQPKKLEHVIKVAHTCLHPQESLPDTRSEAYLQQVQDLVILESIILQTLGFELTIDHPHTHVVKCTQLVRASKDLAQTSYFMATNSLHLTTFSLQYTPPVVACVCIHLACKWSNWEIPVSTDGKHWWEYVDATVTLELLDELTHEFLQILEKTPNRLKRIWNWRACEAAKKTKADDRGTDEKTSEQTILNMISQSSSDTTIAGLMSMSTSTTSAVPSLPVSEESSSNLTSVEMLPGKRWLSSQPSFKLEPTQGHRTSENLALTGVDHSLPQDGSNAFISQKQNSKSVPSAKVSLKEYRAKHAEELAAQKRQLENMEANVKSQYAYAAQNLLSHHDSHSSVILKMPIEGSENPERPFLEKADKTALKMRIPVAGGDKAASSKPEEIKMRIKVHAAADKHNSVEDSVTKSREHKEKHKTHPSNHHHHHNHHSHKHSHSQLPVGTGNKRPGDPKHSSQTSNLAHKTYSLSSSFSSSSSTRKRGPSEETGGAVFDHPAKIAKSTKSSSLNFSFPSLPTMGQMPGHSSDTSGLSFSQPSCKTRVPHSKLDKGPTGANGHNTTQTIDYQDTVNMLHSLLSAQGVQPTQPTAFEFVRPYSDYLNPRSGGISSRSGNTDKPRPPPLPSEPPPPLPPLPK

Molecule	GFP expression 24 hours after washing, % of vehicle-treated control cells (J-Lat 10.6 cells [1]; 10 μM for 21 days, J-Lat 10.6) [%]	EC50 (J-Lat 10.6 cells [2]; [6]) [µM]	EC50 (J-Lat 10.6 cells [2]; [7]) [µM]	EC50 (J-Lat 10.6 cells [2]; [8]) [µM]	IC50 (CDK9/cyclin T1) [µM]	EC50 (J-Lat 9.2 cells; [10]) [µM]	EC50 (J-Lat 9.2 cells; [11]) [µM]	EC50 (J-Lat 9.2 cells; [12]) [µM]	EC50 (OM-10.1 cells) [µM]	CC50 at 6 days [4] [µM]	HDAC activity inhibited (class I and II HDAC; 10 μM, Jurkat) [%]	IC50 (class I and II HDAC) [µM]	also measured
O=c1cc(-c2ccc(O)cc2)oc2cc(O)cc(O)c12 [Apigenin, apigenin]	80.6 ± 80.5	5.2 ± 0.8	7.2 ± 1.1	6.2 ± 0.3	0.21 ± 0.1	4.1 ± 0.4	7.3 ± 1.1	5.6 ± 0.6	4.1 ± 0.8	19.8 ± 6.5	19.4 ± 5.4	47.2 ± 6.7	Dendra, % of fluorescence in cells treated with only Dox ([3]; 15 μM, JurTat): 39.9%; mCherry, % of fluorescence in cells treated with only Dox ([3]; 15 μM, JurTat): 13.7%; residual mCherry fluorescence as % of residual Dendra fluorescence ([3]; 15 μM, JurTat): 34.3%; Dendra expression, % of cells [3, 9]: 17.4 ± 6.5%; mCherry expression, % of cells [3, 9]: 1.8 ± 0.7%; EC50, mCherry:Dendra fluorescence ratio ([3]; JurTat + 500 ng/mL Dox, 24 h): 14.5 ± 1.5 µM; Selectivity Index (CC50/EC50) (HIV-1NL4.3): 4.0
COc1cc(F)ccc1-c1ncnc(Nc2cccc(C[S@](C)(=N)=O)c2)n1 [Atuveciclib, atuveciclib, reference compound]	53.0 ± 0.8	1.8 ± 0.1	2.4 ± 0.2	4.3 ± 0.2	–	3.6 ± 0.8	1.8 ± 0.1	1.7 ± 0.2	1.8 ± 0.09	24.7 ± 4.9	11.3 ± 12.9	> 90	GFP expression 11 days following wash-out (J-Lat 10.6 cells [1]; 10 μM for 21 days, J-Lat 10.6): returned to those of untreated controls; GFP expression before wash-out, % of untreated cells (J-Lat 10.6 cells [1]; 10 μM, 21 days, J-Lat 10.6): 3.4 ± 0.7%; spontaneous GFP production abolished (J-Lat 10.6 cells [1]; 10 μM, after 9 days, J-Lat 10.6): > 95%; duration of reinforced latency following withdrawal in vitro (J-Lat 10.6 cells [1]; J-Lat 10.6, after 21 days' treatment): 9 days; CC50 (PBMCs): 24.4 ± 1.5 µM; viability reduced vs 0.1% DMSO (Jurkat cells): 61.3 ± 2.6%; HDAC activity inhibited (class I and II HDAC; 90 μM, Jurkat): 29.7 ± 14.3%
O=c1cc(-c2ccccc2)oc2cc(O)cc(O)c12 [Chrysin, chrysin]	70.9 ± 65.6	6.7 ± 1.4	7.7 ± 1.5	6.3 ± 0.7	0.021 ± 0.01	2.8 ± 0.4	4.3 ± 1.2	4 ± 0.4	4.7 ± 0.3	> 30	37.9 ± 7.7	24 ± 4.8	provirus expression inhibited (J-Lat 9.2 cells; 3 μM, J-Lat 9.2, 10 ng/mL TNFα): 22.5 ± 24.9%; provirus expression inhibited (J-Lat 9.2 cells; 10 μM, J-Lat 9.2, 10 ng/mL TNFα): 88.3 ± 8.8%; toxicity (PBMCs): no toxicity was observed; Selectivity Index (CC50/EC50) (HIV-1NL4.3): > 3.3
CC(=O)NCCCCCCNC(C)=O [HMBA, reference compound]	–	–	–	–	–	–	–	–	–	–	–	–	GFP production, % of cells (J-Lat 10.6 cells [2]; J-Lat 10.6, 10 mM, LRA only): 34.6 ± 1.4%; stimulation of GFP expression (J-Lat 9.2 cells): did not stimulate GFP expression
Cc1sc2c(c1C)C(c1ccc(Cl)cc1)=N[C@@H](CC(=O)OC(C)(C)C)c1nnc(C)n1-2 [JQ1, reference compound]	–	–	–	–	–	–	–	–	–	–	–	–	GFP production, % of cells (J-Lat 10.6 cells [2]; J-Lat 10.6, 10 μM, LRA only): 35.9 ± 2.0%; stimulation of GFP expression (J-Lat 9.2 cells): did not stimulate GFP expression
O=c1cc(-c2ccc(O)c(O)c2)oc2cc(O[C@@H]3O[C@H](CO)[C@@H](O)[C@H](O)[C@H]3O)cc(O)c12 [L7G, luteolin-7-glucoside]	–	–	–	–	–	–	–	–	–	–	–	> 90	EC50 ([5]; read-out: Tat-dependent transactivation EC50, pCMV-Tat-transfected CEM-GXR cells, GFP, 24 h): > 30 µM; inhibition of Tat-induced GFP expression ([5]; up to 30 μM, CEM-GXR): unable to inhibit GFP expression; spontaneous latency reversal (J-Lat 10.6 cells [1]; 10 μM, 21 days, J-Lat 10.6): highly variable, but not inhibited; EC50 (J-Lat 10.6 cells [2]; read-out: HMBA EC50, inhibition of provirus expression, J-Lat 10.6, 10 mM HMBA, 24 h, GFP): 10.1 ± 3.5 µM; EC50 (J-Lat 10.6 cells [2]; read-out: JQ1 EC50, inhibition of provirus expression, J-Lat 10.6, 10 μM JQ1, 24 h, GFP): 16.4 ± 3.3 µM; EC50 (J-Lat 10.6 cells [2]; read-out: TNFα EC50, inhibition of provirus expression, J-Lat 10.6, 10 ng/mL TNFα, 24 h, GFP): 11.9 ± 0.5 µM; effect on ratio of mCherry:Dendra fluorescence ([3]; JurTat): neither naringenin nor L7G substantially affected the ratio; CDK9 IC50 fold higher than aglycone analogue luteolin (CDK9/cyclin T1): 96 fold; IC50 (CDK9/cyclin T1; read-out: CDK9 inhibition IC50, purified CDK9/cyclin T1, 10 μM ATP, ADP-Glo): 6.9 ± 3.9 µM; EC50 (J-Lat 9.2 cells; read-out: Panobinostat EC50, inhibition of provirus expression, J-Lat 9.2, 0.1 μM panobinostat, 24 h, GFP): 4.3 ± 0.4 µM; EC50 (J-Lat 9.2 cells; read-out: Prostratin EC50, inhibition of provirus expression, J-Lat 9.2, 10 μM prostratin, 24 h, GFP): 17.3 ± 2.2 µM; EC50 (J-Lat 9.2 cells; read-out: TNFα EC50, inhibition of provirus expression, J-Lat 9.2, 10 ng/mL TNFα, 24 h, GFP): 4.5 ± 0.6 µM; EC50 (OM-10.1 cells; OM-10.1, 1 ng/mL TNFα, p24Gag): 10.3 ± 1.2 µM; CC50 (PBMCs): 18.3 ± 2.5 µM; HIV replication suppressed (HIV-1NL4.3; 1 μM): 26.3 ± 24.8%; HIV replication suppressed (HIV-1NL4.3; 10 μM): 77.3 ± 32.7%
O=c1cc(-c2ccc(O)c(O)c2)oc2cc(O)cc(O)c12 [Luteolin, luteolin]	79.9 ± 26.6	26.5 ± 5.8	15.4 ± 1.5	13.6 ± 0.8	0.072 ± 0.03	6.8 ± 0.8	20.6 ± 2.6	7.6 ± 0.6	10.3 ± 0.6	13.9 ± 5.9	10.1 ± 1.6	> 90	EC50, mCherry:Dendra fluorescence ratio ([3]; JurTat + 500 ng/mL Dox, 24 h): 9.5 ± 1.5 µM; Selectivity Index (CC50/EC50) (HIV-1NL4.3): 1.1; HDAC activity inhibited (class I and II HDAC; 100 μM, Jurkat): 42.6 ± 9.5%
O=C1C[C@@H](c2ccc(O)cc2)Oc2cc(O)cc(O)c21 [Naringenin, naringenin, reference compound]	–	> 30	> 30	> 30	> 30	> 30	> 30	> 30	> 30	> 30	–	88.7 ± 32.1	inhibition of LRA-induced provirus expression (J-Lat 10.6 cells [2]; J-Lat 10.6, TNFα, JQ1, HMBA): did not inhibit any LRA-induced provirus expression; effect on ratio of mCherry:Dendra fluorescence ([3]; JurTat): neither naringenin nor L7G substantially affected the ratio; inhibition of TNFα-induced provirus expression (OM-10.1 cells; OM-10.1, 1 ng/mL TNFα): no inhibition was observed; toxicity (PBMCs): No toxicity was observed; antiviral activity (HIV-1NL4.3; up to 30 μM): no antiviral activity was observed
Cc1[nH]c2ccccc2c1CCNCc1ccc(/C=C/C(=O)NO)cc1 [panobinostat, reference compound]	–	–	–	–	–	–	–	–	–	–	–	–	GFP expression induced, % of cells (J-Lat 9.2 cells; J-Lat 9.2, 0.1 μM, 24 h): 10.8 ± 1.4%; cellular HDAC activity reduced (class I and II HDAC; 0.1 μM, Jurkat): 88.0 ± 10.9%
CC(=O)O[C@@]12C[C@@H](C)[C@@]3(O)[C@@H](C=C(CO)C[C@]4(O)C(=O)C(C)=C[C@@H]34)[C@@H]1C2(C)C [prostratin, reference compound]	–	–	–	–	–	–	–	–	–	–	–	–	GFP expression induced, % of cells (J-Lat 9.2 cells; J-Lat 9.2, 10 μM, 24 h): 10.7 ± 2.7%
TNFα	–	–	–	–	–	–	–	–	–	–	–	–	GFP-positive cells induced (J-Lat 10.6 cells [2]; J-Lat 10.6, 10 ng/mL, 24 h, LRA only): 80.3 ± 2.6%; GFP expression induced, % of cells (J-Lat 9.2 cells; J-Lat 9.2, 10 ng/mL, 24 h): 10.4 ± 1.7%; p24Gag production induced, % of live-gated cells (OM-10.1 cells; OM-10.1, 1 ng/mL): 90.6 ± 4.0%
